# From ChEMBL document CHEMBL1240420, “Synthesis and biological evaluation of cinnamido linked pyrrolo[2,1-c][1,4]benzodiazepines as antimitotic agents” (Eur J Med Chem, 2010)
# Columns and labels:
# Format in all cases: functional
# COLO 205 = assay: Cytotoxicity against human COLO205 cells after 48 hrs by SRB assay; conditions: COLO 205, 48 h
# Method in brief: (§1)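 Cells were grown in RPMI 1640 with 10% FBS and 2 mM L-glutamine, plated 24 h before dosing, then given continuous 48 h exposure at 0.1, 1, 10 and 100 µM in triplicate wells. Cells were fixed with cold TCA (10% final, 60 min, 4 °C), stained with 0.4% SRB in 1% acetic acid for 20 min, eluted with 10 mM Tris base, and read at 540/690 nm. GI50 was taken from [(Ti−Tz)/(C−Tz)]×100 = 50; three determinations were averaged.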
# NCI-H322M = assay: Cytotoxicity against human NCI-H322M cells after 48 hrs by SRB assay
# A498 = assay: Cytotoxicity against human A498 cells after 48 hrs by SRB assay; conditions: A498, 48 h
# PC-3 = assay: Cytotoxicity against human PC3 cells after 48 hrs by SRB assay; conditions: PC-3, 48 h; method in brief: as §1
# 786-0 = assay: Cytotoxicity against human 786-0 cells after 48 hrs by SRB assay; conditions: 786-0, 48 h
# HOP-62 = assay: Cytotoxicity against human HOP62 cells after 48 hrs by SRB assay; conditions: HOP-62, 48 h; method in brief: as §1
# K562 = assay: Cytotoxicity against human K562 cells after 48 hrs by SRB assay; conditions: K562, 48 h
# OVCAR-3 = assay: Cytotoxicity against human OVCAR-3 cells after 48 hrs by SRB assay; conditions: OVCAR-3, 48 h
# NCI-H226 = assay: Cytotoxicity against human NCI-H226 cells after 48 hrs by SRB assay; conditions: NCI-H226, 48 h
# SNB-75 = assay: Cytotoxicity against human SNB75 cells after 48 hrs by SRB assay; conditions: SNB-75, 48 h
# SF-539 = assay: Cytotoxicity against human SF539 cells after 48 hrs by SRB assay; conditions: SF-539, 48 h
# MDA-MB-231 = assay: Cytotoxicity against human MDA-MB-231 cells after 48 hrs by SRB assay; conditions: MDA-MB-231, 48 h
# ACHN = assay: Cytotoxicity against human ACHN cells after 48 hrs by SRB assay
# EKVX = assay: Cytotoxicity against human EKVX cells after 48 hrs by SRB assay
# NCI-H522 = assay: Cytotoxicity against human NCI-H522 cells after 48 hrs by SRB assay; conditions: NCI-H522, 48 h
# M14 = assay: Cytotoxicity against human M14 cells after 48 hrs by SRB assay; conditions: M14, 48 h
# UACC-62 = assay: Cytotoxicity against human UACC62 cells after 48 hrs by SRB assay; conditions: UACC-62, 48 h
# [1] = Cytotoxicity against human Hs 578T cells after 48 hrs by SRB assay
# HL-60(TB) = assay: Cytotoxicity against human HL-60(TB) cells after 48 hrs by SRB assay; conditions: HL-60, 48 h
# HOP-92 = assay: Cytotoxicity against human HOP92 cells after 48 hrs by SRB assay; conditions: HOP-92, 48 h
# BT-549 = assay: Cytotoxicity against human BT549 cells after 48 hrs by SRB assay; conditions: BT-549, 48 h
# SF-295 = assay: Cytotoxicity against human SF295 cells after 48 hrs by SRB assay; conditions: SF-295, 48 h
# OVCAR-4 = assay: Cytotoxicity against human OVCAR4 cells after 48 hrs by SRB assay; conditions: OVCAR-4, 48 h
# UO-31 = assay: Cytotoxicity against human UO31 cells after 48 hrs by SRB assay; conditions: UO-31, 48 h
# SNB-19 = assay: Cytotoxicity against human SNB19 cells after 48 hrs by SRB assay; conditions: SNB-19, 48 h
# LOX IMVI = assay: Cytotoxicity against human LOXIMVI cells after 48 hrs by SRB assay
# CAKI-1 = assay: Cytotoxicity against human Caki1 cells after 48 hrs by SRB assay; conditions: CAKI-1, 48 h
# NCI-H460 = assay: Cytotoxicity against human NCI-H460 cells after 48 hrs by SRB assay; conditions: NCI-H460, 48 h
# SR = assay: Cytotoxicity against human SR cells after 48 hrs by SRB assay
# SF-268 = assay: Cytotoxicity against human SF268 cells after 48 hrs by SRB assay; conditions: SF-268, 48 h
# OVCAR-8 = assay: Cytotoxicity against human OVCAR8 cells after 48 hrs by SRB assay; conditions: OVCAR-8, 48 h
# UACC-257 = assay: Cytotoxicity against human UACC257 cells after 48 hrs by SRB assay; conditions: UACC-257, 48 h
# NCI/ADR-RES = assay: Cytotoxicity against human NCI/ADR-RES cells after 48 hrs by SRB assay
# SN12C = assay: Cytotoxicity against human SN12C cells after 48 hrs by SRB assay
# MDA-MB-435 = assay: Cytotoxicity against human MDA-MB-435 cells after 48 hrs by SRB assay; conditions: MDA-MB-435, 48 h
# CCRF-CEM = assay: Cytotoxicity against human CCRF-CEM cells after 48 hrs by SRB assay
# A549 = assay: Cytotoxicity against human A549 cells after 48 hrs by SRB assay; conditions: A549, 48 h; method in brief: as §1
# MCF7 = assay: Cytotoxicity against human MCF7 cells after 48 hrs by SRB assay; conditions: MCF7, 48 h; method in brief: as §1
# MOLT-4 = assay: Cytotoxicity against human MOLT4 cells after 48 hrs by SRB assay; conditions: MOLT-4, 48 h
# HCC 2998 = assay: Cytotoxicity against human HCC2998 cells after 48 hrs by SRB assay; conditions: HCC 2998, 48 h
# U-251 = assay: Cytotoxicity against human U251 cells after 48 hrs by SRB assay; conditions: U-251, 48 h
# T47D = assay: Cytotoxicity against human T47D cells after 48 hrs by SRB assay
# RXF 393 = assay: Cytotoxicity against human […] cells after 48 hrs by SRB assay; conditions: RXF 393, 48 h
# SK-MEL-28 = assay: Cytotoxicity against human SK-MEL-28 cells after 48 hrs by SRB assay; conditions: SK-MEL-28, 48 h
# OVCAR-5 = assay: Cytotoxicity against human OVCAR5 cells after 48 hrs by SRB assay; conditions: OVCAR-5, 48 h
# SW-620 = assay: Cytotoxicity against human SW620 cells after 48 hrs by SRB assay; conditions: SW-620, 48 h
# MDA-MB-468 = assay: Cytotoxicity against human MDA-MB-468 cells after 48 hrs by SRB assay; conditions: MDA-MB-468, 48 h
# HCT-15 = assay: Cytotoxicity against human HCT15 cells after 48 hrs by SRB assay; conditions: HCT-15, 48 h
# IGROV-1 = assay: Cytotoxicity against human IGROV1 cells after 48 hrs by SRB assay; conditions: IGROV-1, 48 h
# KM12 = assay: Cytotoxicity against human KM12 cells after 48 hrs by SRB assay; conditions: KM12, 48 h
# DU-145 = assay: Cytotoxicity against human DU145 cells after 48 hrs by SRB assay; conditions: DU-145, 48 h
# Malme-3M = assay: Cytotoxicity against human MALME-3M cells after 48 hrs by SRB assay
# SK-MEL-2 = assay: Cytotoxicity against human SK-MEL-2 cells after 48 hrs by SRB assay; conditions: SK-MEL-2, 48 h
# HCT-116 = assay: Cytotoxicity against human HCT116 cells after 48 hrs by SRB assay; conditions: HCT-116, 48 h
# SK-MEL-5 = assay: Cytotoxicity against human SK-MEL-5 cells after 48 hrs by SRB assay; conditions: SK-MEL-5, 48 h
# HT-29 = assay: Cytotoxicity against human HT-29 cells after 48 hrs by SRB assay; conditions: HT-29, 48 h
# NCI-H23 = assay: Cytotoxicity against human NCI-H23 cells after 48 hrs by SRB assay; conditions: NCI-H23, 48 h
# SK-OV-3 = assay: Cytotoxicity against human SKOV3 cells after 48 hrs by SRB assay; conditions: SK-OV-3, 48 h
# TK-10 = assay: Cytotoxicity against human TK10 cells after 48 hrs by SRB assay; conditions: TK-10, 48 h
smiles,measurement,setting,value
COc1cc(/C=C/C(=O)N2CCN(C(=O)c3cc(OC)c(OC)c(OC)c3)CC2)ccc1OCCCOc1cc2c(cc1OC)C(=O)N1CCC[C@H]1C=N2,GI50,COLO 205,190 nM
same,GI50,NCI-H322M,340 nM
same,GI50,A498,190 nM
same,GI50,PC-3,730 nM
same,GI50,786-0,270 nM
same,GI50,HOP-62,230 nM
same,GI50,K562,690 nM
same,GI50,OVCAR-3,210 nM
same,GI50,NCI-H226,310 nM
same,GI50,SNB-75,210 nM
same,GI50,SF-539,240 nM
same,GI50,MDA-MB-231,230 nM
same,GI50,ACHN,2540 nM
same,GI50,EKVX,720 nM
same,GI50,NCI-H522,60 nM
same,GI50,M14,320 nM
same,GI50,UACC-62,160 nM
same,GI50,[1],230 nM
same,GI50,HL-60(TB),180 nM
same,GI50,HOP-92,490 nM
same,GI50,BT-549,150 nM
same,GI50,SF-295,310 nM
same,GI50,OVCAR-4,1070 nM
same,GI50,UO-31,2590 nM
same,GI50,SNB-19,380 nM
same,GI50,LOX IMVI,240 nM
same,GI50,CAKI-1,2110 nM
same,GI50,NCI-H460,240 nM
same,GI50,SR,280 nM
same,GI50,SF-268,240 nM
same,GI50,OVCAR-8,450 nM
same,GI50,UACC-257,350 nM
same,GI50,NCI/ADR-RES,8910 nM
same,GI50,SN12C,270 nM
same,GI50,MDA-MB-435,180 nM
same,GI50,CCRF-CEM,80 nM
same,GI50,A549,1890 nM
same,GI50,MCF7,80 nM
same,GI50,MOLT-4,230 nM
same,GI50,HCC 2998,240 nM
same,GI50,U-251,180 nM
same,GI50,T47D,230 nM
same,GI50,RXF 393,540 nM
same,GI50,SK-MEL-28,200 nM
same,GI50,OVCAR-5,290 nM
same,GI50,SW-620,170 nM
same,GI50,MDA-MB-468,70 nM
same,GI50,HCT-15,2980 nM
same,GI50,IGROV-1,240 nM
same,GI50,KM12,210 nM
same,GI50,DU-145,330 nM
same,GI50,Malme-3M,170 nM
same,GI50,SK-MEL-2,260 nM
same,GI50,HCT-116,170 nM
same,GI50,SK-MEL-5,190 nM
same,GI50,HT-29,260 nM
same,GI50,NCI-H23,260 nM
same,GI50,SK-OV-3,610 nM
same,GI50,TK-10,290 nM
